Test results published in ChEMBL document CHEMBL3286335, “Synthesis of 2,3,6-trideoxy sugar triazole hybrids as potential new broad spectrum antimicrobial agents” (Eur J Med Chem, 2014).
≈ marks a conversion by molar mass, not a printed value.

Assays:
L929 [1] = test: Cytotoxicity against mouse L929 cells assessed as change in morphology at 50 ug/ml after 24 hrs using Giemsa staining by phase contrast microscopy; type: cell-based; conditions: l929, 24 h
In short: (§1)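 Mouse fibroblast L929 cells grown in DMEM with 10% FBS and antibiotic/antimycotic at 37 °C, 5% CO2. Medium switched to serum-free DMEM at 90% confluency, then compounds added (DMSO stocks) for 24 h. Cells fixed, stained with Giemsa for 30 min at 37 °C, washed with PBS, air dried and examined by phase-contrast microscopy.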

Staphylococcus aureus [2] = test: Antimicrobial activity against methicillin-resistant Staphylococcus aureus after 24 hrs by microbroth dilution method; type: functional
In short: (§2)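 Microbroth dilution in Mueller Hinton broth, following NCCLS guidelines. Test compounds were run at 50-0.36 µg/mL against an initial inoculum of 1-5 × 10^3 cells/mL. Plates were incubated in a moist chamber at 35 °C, and absorbance at 492 nm was read after 24 h. MIC was taken as 90% growth inhibition relative to the growth control.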

Candida albicans [3] = test: Antimicrobial activity against Candida albicans after 48 hrs by microbroth dilution method; type: functional
In short: (§3)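 Broth microdilution per NCCLS guidelines. Bacteria in Mueller-Hinton broth; fungi in MOPS-buffered RPMI 1640. Test compounds at 50-0.36 µg/mL, standard drugs over 32-0.0018 µg/mL. Inoculum 1-5 × 10^3 cells/mL, 35 °C in a moist chamber. A492 read at 24 h for bacteria, 48 h for C. albicans, 72 h for A. fumigatus, C. neoformans and S. schenckii, 96 h for T. mentagrophytes. MIC taken as 90% growth inhibition relative to growth control.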

Staphylococcus aureus [4] = test: Antimicrobial activity against Staphylococcus aureus ATCC 25923 after 24 hrs by microbroth dilution method; type: functional; conditions: ATCC 25923, 24 h; in short: as §3
Pseudomonas aeruginosa = test: Antimicrobial activity against Pseudomonas aeruginosa ATCC BAA-427 after 24 hrs by microbroth dilution method; type: functional; conditions: ATCC BAA-427, 24 h; in short: as §3
L929 [5] = test: Cytotoxicity against mouse L929 cells assessed as reduction in cell viability after 24 hrs by MTT assay; type: cell-based; conditions: l929, 24 h
In short: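 L929 fibroblasts in DMEM with 10% FBS at 37 °C, 5% CO2. Seeded at 1×10^3 cells per well, switched to serum-free DMEM at 90% confluency. Compounds from 1 mg/mL DMSO stocks tested at nine twofold dilutions for 24 h. MTT readout: viability = (A570−A630) sample / (A570−A630) control × 100.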

Aspergillus fumigatus = test: Antimicrobial activity against Aspergillus fumigatus after 72 hrs by microbroth dilution method; type: functional; in short: as §3
L929 [6] = test: Cytotoxicity against mouse L929 cells assessed as change in morphology at MIC after 24 hrs using Giemsa staining by phase contrast microscopy; type: cell-based; conditions: l929, 24 h; in short: as §1
Sporothrix schenckii = test: Antimicrobial activity against Sporothrix schenckii after 72 hrs by microbroth dilution method; type: functional; in short: as §3
Escherichia coli = test: Antimicrobial activity against Escherichia coli ATCC 9637 after 24 hrs by microbroth dilution method; type: functional; conditions: ATCC 9637, 24 h; in short: as §3
Klebsiella pneumoniae [7] = test: Antimicrobial activity against Klebsiella pneumoniae ATCC 27736 after 24 hrs by microbroth dilution method; type: functional; conditions: ATCC 27736, 24 h; in short: as §3
Cryptococcus neoformans = test: Antimicrobial activity against Cryptococcus neoformans after 72 hrs by microbroth dilution method; type: functional; in short: as §3
Staphylococcus aureus [8] = test: Antimicrobial activity against vancomycin-resistant Staphylococcus aureus after 24 hrs by microbroth dilution method; type: functional; in short: as §2
[9] = test system: Trichophyton mentagrophytes; test: Antimicrobial activity against Trichophyton mentagrophytes after 96 hrs by microbroth dilution method; type: functional; in short: as §3
Staphylococcus aureus [10] = test: Ratio of ampicillin MIC to compound MIC for Staphylococcus aureus ATCC 25923 after 24 hrs by microbroth dilution method; type: functional
Klebsiella pneumoniae [11] = test: Ratio of gentamycin MIC to compound MIC for Klebsiella pneumoniae ATCC 27736 after 24 hrs by microbroth dilution method; type: functional
Klebsiella pneumoniae [12] = test: Ratio of methicillin MIC to compound MIC for Klebsiella pneumoniae ATCC 27736 after 24 hrs by microbroth dilution method; type: functional
Klebsiella pneumoniae [13] = test: Ratio of vancomycin MIC to compound MIC for Klebsiella pneumoniae ATCC 27736 after 24 hrs by microbroth dilution method; type: functional
Klebsiella pneumoniae [14] = test: Ratio of ampicillin MIC to compound MIC for Klebsiella pneumoniae ATCC 27736 after 24 hrs by microbroth dilution method; type: functional
Staphylococcus aureus [15] = test: Ratio of vancomycin MIC to compound MIC for Staphylococcus aureus ATCC 25923 after 24 hrs by microbroth dilution method; type: functional
Candida albicans [16] = test: Ratio of miconazole MIC to compound MIC for Candida albicans after 48 hrs by microbroth dilution method; type: functional

Compound	Activity (L929 [1])	MIC (Staphylococcus aureus [2]) [µg/mL]	MIC (Candida albicans [3]) [µg/mL]	MIC (Staphylococcus aureus [4]) [µg/mL]	MIC (Pseudomonas aeruginosa) [µg/mL]	Activity (L929 [5])	MIC (Aspergillus fumigatus) [µg/mL]	Activity (L929 [6])	MIC (Sporothrix schenckii) [µg/mL]	MIC (Escherichia coli) [µg/mL]	MIC (Klebsiella pneumoniae [7]) [µg/mL]	MIC (Cryptococcus neoformans) [µg/mL]	MIC (Staphylococcus aureus [8]) [µg/mL]	MIC [9] [µg/mL]	further results
CC(C)CCO[C@@H]1C=CC(=O)[C@@H](Cn2cc(C=O)nn2)O1	Toxic	> 50	> 50	50 (≈ 170 µM)	50 (≈ 170 µM)	Dose-dependent effect	25 (≈ 85.2 µM)	Non-toxic	25 (≈ 85.2 µM)	50 (≈ 170 µM)	50 (≈ 170 µM)	50 (≈ 170 µM)	> 50	3.12 (≈ 10.6 µM)	–
CCCCCCCCc1cn(C[C@H]2O[C@H](OCCC(C)C)C=CC2=O)nn1	Toxic	3.12 (≈ 8.26 µM)	> 50	0.78 (≈ 2.07 µM)	> 50	Dose-dependent effect	> 50	Non-toxic	50 (≈ 132 µM)	> 50	0.78 (≈ 2.07 µM)	> 50	3.12 (≈ 8.26 µM)	3.12 (≈ 8.26 µM)	Ratio (Staphylococcus aureus [10]): 16; Ratio (Klebsiella pneumoniae [11]): 2; Ratio (Klebsiella pneumoniae [12]): 8; Ratio (Klebsiella pneumoniae [13]): 16; Ratio (Klebsiella pneumoniae [14]): 16; Ratio (Staphylococcus aureus [15]): 16
CCCCCc1cn(C[C@H]2O[C@H](OCCC(C)C)C=CC2=O)nn1	Toxic	6.25 (≈ 18.6 µM)	> 50	3.12 (≈ 9.3 µM)	> 50	Dose-dependent effect	> 50	Non-toxic	12.5 (≈ 37.3 µM)	> 50	3.12 (≈ 9.3 µM)	> 50	6.25 (≈ 18.6 µM)	3.12 (≈ 9.3 µM)	–
CCCCCCCCc1cnnn1C[C@H]1O[C@H](OCCC(C)C)C=CC1=O	Toxic	12.5 (≈ 33.1 µM)	50 (≈ 132 µM)	0.78 (≈ 2.07 µM)	> 50	Dose-dependent effect	> 50	Non-toxic	6.25 (≈ 16.6 µM)	> 50	50 (≈ 132 µM)	25 (≈ 66.2 µM)	12.5 (≈ 33.1 µM)	25 (≈ 66.2 µM)	Ratio (Staphylococcus aureus [10]): 16; Ratio (Staphylococcus aureus [15]): 16
CCCCCCCCc1cn(C[C@H]2O[C@H](OCCCC)C=CC2=O)nn1	–	> 50	6.25 (≈ 17.2 µM)	6.25 (≈ 17.2 µM)	> 50	–	> 50	–	25 (≈ 68.8 µM)	> 50	> 50	25 (≈ 68.8 µM)	> 50	6.25 (≈ 17.2 µM)	Ratio (Candida albicans [16]): 4
CC(C)CCO[C@@H]1C=CC(=O)[C@@H](Cn2cc(C(C)(C)C)nn2)O1	Toxic	12.5 (≈ 38.9 µM)	25 (≈ 77.8 µM)	1.56 (≈ 4.85 µM)	> 50	Dose-dependent effect	> 50	Non-toxic	12.5 (≈ 38.9 µM)	> 50	> 50	25 (≈ 77.8 µM)	12.5 (≈ 38.9 µM)	> 50	–
CC(C)CCO[C@@H]1C=CC(=O)[C@@H](Cn2cc(-c3ccccc3)nn2)O1	Toxic	12.5 (≈ 36.6 µM)	12.5 (≈ 36.6 µM)	6.25 (≈ 18.3 µM)	50 (≈ 146 µM)	Dose-dependent effect	50 (≈ 146 µM)	Non-toxic	12.5 (≈ 36.6 µM)	50 (≈ 146 µM)	3.12 (≈ 9.14 µM)	25 (≈ 73.2 µM)	12.5 (≈ 36.6 µM)	50 (≈ 146 µM)	–
CC(C)CCO[C@@H]1C=CC(=O)[C@@H](Cn2cc(CCBr)nn2)O1	–	> 50	12.5 (≈ 33.6 µM)	12.5 (≈ 33.6 µM)	> 50	–	50 (≈ 134 µM)	–	25 (≈ 67.2 µM)	> 50	50 (≈ 134 µM)	12.5 (≈ 33.6 µM)	> 50	6.25 (≈ 16.8 µM)	–
CC(C)CCO[C@@H]1C=CC(=O)[C@@H](Cn2cc(CCCCl)nn2)O1	Toxic	6.25 (≈ 18.3 µM)	25 (≈ 73.1 µM)	1.56 (≈ 4.56 µM)	50 (≈ 146 µM)	Dose-dependent effect	50 (≈ 146 µM)	Non-toxic	12.5 (≈ 36.6 µM)	50 (≈ 146 µM)	3.12 (≈ 9.13 µM)	50 (≈ 146 µM)	6.25 (≈ 18.3 µM)	50 (≈ 146 µM)	–
CC(C)CCO[C@@H]1C=CC(=O)[C@@H](Cn2cc(-c3ccccn3)nn2)O1	–	12.5 (≈ 36.5 µM)	> 50	6.25 (≈ 18.3 µM)	> 50	–	> 50	–	25 (≈ 73 µM)	> 50	6.25 (≈ 18.3 µM)	> 50	12.5 (≈ 36.5 µM)	12.5 (≈ 36.5 µM)	–
CC(C)CCO[C@@H]1C=CC(=O)[C@@H](Cn2ccnn2)O1	–	> 50	50 (≈ 188 µM)	25 (≈ 94.2 µM)	> 50	–	> 50	–	> 50	50 (≈ 188 µM)	> 50	50 (≈ 188 µM)	> 50	> 50	–
CCCCCCc1cn(C[C@H]2O[C@H](OCCC(C)C)C=CC2=O)nn1	Toxic	6.25 (≈ 17.9 µM)	> 50	3.12 (≈ 8.93 µM)	> 50	Dose-dependent effect	> 50	Non-toxic	25 (≈ 71.5 µM)	> 50	1.56 (≈ 4.46 µM)	> 50	6.25 (≈ 17.9 µM)	12.5 (≈ 35.8 µM)	–
